Active and inactive are the calls of the source. The calls are words filed in the database; no cut-off is given here.
What was measured:
[1] = test system: PANC-1; experiment: Antiproliferative activity against human PANC-1 cells assessed as inhibition of cell proliferation incubated for 3 days by CellTiter-Glo Luminescent Cell Viability Assay; assay type: functional, cell-based; conditions: PANC-1, 72 h
Summary of the method: (§1)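 Cells of each line were plated in 384-well plates on day 1 and exposed to compound from day 2 for 3 days. On day 5 all medium was aspirated. Viable cell number was read by CellTiter-Glo luminescence, which quantifies cellular ATP.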

[2] = test system: HCT-116; experiment: Antitumor activity against human HCT-116 cells xenografted in nude mouse assessed as reduction in PKCalpha phosphorylation at S569 residue at 15 to 150 mg/kg/day administered via pump for 18 hrs by Reverse-Phase protein array analysis; assay type: functional, organism-based; conditions: dose 15-150 mg/kg/day
[3] = molecular target: Protein kinase C gamma type (Homo sapiens, UniProt P05129); experiment: Inhibition of human PKCgamma in presence of ATP relative to control; conditions: concentration not given here
[4] = test system: MDA-MB-436; experiment: Antiproliferative activity against human MDA-MB-436 cells assessed as inhibition of cell proliferation incubated for 3 days by CellTiter-Glo Luminescent Cell Viability Assay; assay type: functional, cell-based; conditions: MDA-MB-436, 72 h
Summary of the method: (§2)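 Cancer cell lines seeded in 384-well plates on day 1; compound added on day 2 and left for 3 days. On day 5 all medium was aspirated, and viable cells were quantified by CellTiter-Glo luminescence, which measures cellular ATP. Dose-dependent effects on proliferation were determined.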

[5] = test system: NCI-H2170; experiment: Inhibition of anchorage independent cell growth in human NCI-H2170 cells incubated for 6 days by Alamar blue reagent based fluorescence plate reader analysis; assay type: functional; conditions: NCI-H2170, 144 h
[6] = molecular target: Proto-oncogene tyrosine-protein kinase Src (Homo sapiens, UniProt P12931); experiment: Inhibition of human SRC in presence of ATP
[7] = Antiproliferative activity against human PL45 cells assessed as inhibition of cell proliferation incubated for 3 days by CellTiter-Glo Luminescent Cell Viability Assay; assay type: functional, cell-based; conditions: PL45, 72 h; summary of the method: as §1
[8] = test system: Panc1005; experiment: Antiproliferative activity against human Panc1005 cells assessed as inhibition of cell proliferation incubated for 3 days by CellTiter-Glo Luminescent Cell Viability Assay; assay type: functional, cell-based; conditions: Panc1005, 72 h; summary of the method: as §1
[9] = molecular target: Serine/threonine-protein kinase PAK 6 (Homo sapiens, UniProt Q9NQU5); experiment: Inhibition of PAK6 (unknown origin) using EVPRRKSLVGTPYWM peptide as substrate assessed as inhibition constant in presence of ATP by biochemical assay
Summary of the method: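 PAK6 kinase domain activity coupled to NADH oxidation via pyruvate kinase/lactate dehydrogenase (2 mM phosphoenolpyruvate, 0.33 mM NADH, 15 units/mL each PK and LDH) in 50 mM Hepes pH 7.5, 1 mM DTT, 5 mM MgCl2, 0.5 mM peptide 7, 0.072 mM ATP. Initial rates by linear least-squares regression; Ki from competitive or tight-binding inhibition fits.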

[10] = test system: HCT-116; experiment: Antitumor activity against human HCT-116 cells xenografted in nude mouse assessed as reduction in BAD phosphorylation at S136 residue at 15 to 150 mg/kg/day administered via pump for 18 hrs by Reverse-Phase protein array analysis; assay type: functional, organism-based; conditions: dose 15-150 mg/kg/day
[11] = test system: DLD-1; experiment: Antiproliferative activity against human DLD-1 cells assessed as inhibition of cell proliferation incubated for 3 days by CellTiter-Glo Luminescent Cell Viability Assay; assay type: functional, cell-based; conditions: DLD-1, 72 h; summary of the method: as §2
[12] = test system: HCT-116; experiment: Antitumor activity against human HCT-116 cells xenografted in nude mouse assessed as reduction in STAT6 phosphorylation at Y641 residue at 15 to 150 mg/kg/day administered via pump for 18 hrs by Reverse-Phase protein array analysis; assay type: functional, organism-based; conditions: dose 15-150 mg/kg/day
[13] = test system: M24met; experiment: Antitumor activity against human M24met cells xenografted in nude mouse assessed as tumor growth inhibition at 25 mg/kg, po administered once daily for 9 to 18 days relative to control; assay type: functional; conditions: time 9-18 day, read-out: TGI
[14] = molecular target: AMP-activated protein kinase (AMPK) alpha-1/beta-1/gamma-1 (Homo sapiens) (UniProt P54619+Q9Y478+Q13131); experiment: Inhibition of human AMPK alpha1/beta1/gamma1 in presence of ATP relative to control; assay type: protein-complex assay; conditions: concentration not given here
[15] = test system: HCC1395; experiment: Antiproliferative activity against human HCC1395 cells assessed as inhibition of cell proliferation incubated for 3 days by CellTiter-Glo Luminescent Cell Viability Assay; assay type: functional, cell-based; conditions: HCC1395, 72 h; summary of the method: as §2
[16] = molecular target: Ribosomal protein S6 kinase alpha-1 (Homo sapiens, UniProt Q15418); experiment: Inhibition of human RSK1 in presence of ATP
[17] = test system: LS-123; experiment: Antiproliferative activity against human LS-123 cells assessed as inhibition of cell proliferation incubated for 3 days by CellTiter-Glo Luminescent Cell Viability Assay; assay type: functional, cell-based; conditions: LS-123, 72 h; summary of the method: as §2
[18] = molecular target: Serine/threonine-protein kinase PAK 2 (Homo sapiens, UniProt Q13177); experiment: Inhibition of PAK2 (unknown origin)
[19] = molecular target: Tyrosine-protein kinase Yes (Homo sapiens, UniProt P07947); experiment: Inhibition of human YES1 in presence of ATP by cellular assay
[20] = test system: NCI-H1838; experiment: Antiproliferative activity against human NCI-H1838 cells assessed as inhibition of cell proliferation incubated for 3 days by CellTiter-Glo Luminescent Cell Viability Assay; assay type: functional, cell-based; conditions: NCI-H1838, 72 h; summary of the method: as §1
[21] = test system: HCT-116; experiment: Antitumor activity against human HCT-116 cells xenografted in nude mouse assessed as inhibition of [3H]FLT uptake at 25 mg/kg, po administered once a day for 2 day and measured after 2 hrs post [3H]FLT administration by scintillation counter analysis relative to control; assay type: functional; conditions: HCT-116, 48 h
Summary of the method: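 HCT116 xenograft mice (tumors 300–350 mm3, n = 5 per group) received oral vehicle or compound, with harvests on days 2, 3 and 6. Isoflurane-anesthetized mice were given [3H]FLT (15 nCi/g, i.p.) 2 h before killing. Tumor and liver were weighed, solubilized and scintillation-counted. SUV = C/(ID/W), and uptake is reported as the tumor-to-liver SUV ratio.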

[22] = test system: COLO 205; experiment: Antiproliferative activity against human COLO 205 cells assessed as inhibition of cell proliferation incubated for 3 days by CellTiter-Glo Luminescent Cell Viability Assay; assay type: functional, cell-based; conditions: COLO 205, 72 h; summary of the method: as §2
[23] = test system: CAMA-1; experiment: Antiproliferative activity against human CAMA-1 cells assessed as inhibition of cell proliferation incubated for 3 days by CellTiter-Glo Luminescent Cell Viability Assay; assay type: functional, cell-based; conditions: CAMA-1, 72 h; summary of the method: as §2
[24] = test system: MDA-MB-415; experiment: Antiproliferative activity against human MDA-MB-415 cells assessed as inhibition of cell proliferation incubated for 3 days by CellTiter-Glo Luminescent Cell Viability Assay; assay type: functional, cell-based; conditions: MDA-MB-415, 72 h; summary of the method: as §2
[25] = test system: COLO 320DM; experiment: Antiproliferative activity against human COLO 320DM cells assessed as inhibition of cell proliferation incubated for 3 days by CellTiter-Glo Luminescent Cell Viability Assay; assay type: functional, cell-based; conditions: 72 h; summary of the method: as §2
[26] = test system: HCT-116; experiment: Downregulation of camptothecin-induced phospho-S810-GEF-H1 level in human HCT-116 cells at 1 uM preincubated with compound for 15 mins followed by camptothecin stimulation and measured after 20 hrs by Western blot analysis; assay type: functional, cell-based; conditions: time 20.25 hrs
[27] = molecular target: Ribosomal protein S6 kinase alpha-2 (Homo sapiens, UniProt Q15349); experiment: Inhibition of human RSK3 assessed as inhibition constant in presence of ATP
Chain of Ribosomal protein S6 kinase alpha-2 (Q15349 whole entry): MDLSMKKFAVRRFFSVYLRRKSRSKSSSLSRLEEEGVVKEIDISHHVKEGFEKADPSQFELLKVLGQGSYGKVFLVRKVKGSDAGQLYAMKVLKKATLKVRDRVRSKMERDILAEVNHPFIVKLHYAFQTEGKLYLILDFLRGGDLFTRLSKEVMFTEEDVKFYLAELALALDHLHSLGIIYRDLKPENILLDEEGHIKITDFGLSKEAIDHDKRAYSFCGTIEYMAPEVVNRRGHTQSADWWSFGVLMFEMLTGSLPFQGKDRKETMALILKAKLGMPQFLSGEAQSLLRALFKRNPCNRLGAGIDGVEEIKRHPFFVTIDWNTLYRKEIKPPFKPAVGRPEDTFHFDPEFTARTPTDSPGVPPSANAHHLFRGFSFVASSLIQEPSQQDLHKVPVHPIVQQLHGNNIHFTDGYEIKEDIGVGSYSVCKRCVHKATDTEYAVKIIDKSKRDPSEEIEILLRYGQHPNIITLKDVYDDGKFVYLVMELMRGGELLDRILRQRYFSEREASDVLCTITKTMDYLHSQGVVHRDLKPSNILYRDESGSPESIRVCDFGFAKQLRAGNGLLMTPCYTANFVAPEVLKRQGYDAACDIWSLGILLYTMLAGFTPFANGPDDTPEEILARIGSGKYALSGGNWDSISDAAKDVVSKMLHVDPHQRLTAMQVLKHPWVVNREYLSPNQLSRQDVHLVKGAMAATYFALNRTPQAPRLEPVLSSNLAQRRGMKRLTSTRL

Chain of Serine/threonine-protein kinase PAK 6 (Q9NQU5 whole entry, the tested form may be a part): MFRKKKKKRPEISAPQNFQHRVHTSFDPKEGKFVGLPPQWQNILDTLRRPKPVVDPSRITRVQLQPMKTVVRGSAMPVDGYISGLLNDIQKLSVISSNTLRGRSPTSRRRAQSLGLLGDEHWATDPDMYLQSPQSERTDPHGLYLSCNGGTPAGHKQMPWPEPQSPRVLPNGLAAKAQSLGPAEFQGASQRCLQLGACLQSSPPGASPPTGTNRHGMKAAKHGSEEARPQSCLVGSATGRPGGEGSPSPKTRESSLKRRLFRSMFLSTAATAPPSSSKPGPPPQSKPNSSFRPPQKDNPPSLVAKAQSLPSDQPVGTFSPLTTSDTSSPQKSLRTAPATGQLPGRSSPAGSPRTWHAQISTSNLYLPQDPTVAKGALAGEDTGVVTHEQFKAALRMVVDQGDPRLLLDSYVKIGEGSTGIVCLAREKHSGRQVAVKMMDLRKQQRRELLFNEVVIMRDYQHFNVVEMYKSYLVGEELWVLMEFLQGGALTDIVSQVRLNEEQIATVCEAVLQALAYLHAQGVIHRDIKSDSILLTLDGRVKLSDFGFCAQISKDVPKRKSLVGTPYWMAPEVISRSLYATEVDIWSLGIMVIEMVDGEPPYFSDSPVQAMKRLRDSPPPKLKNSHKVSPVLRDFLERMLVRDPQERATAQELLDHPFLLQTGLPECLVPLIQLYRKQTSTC
Chain of Ribosomal protein S6 kinase alpha-1 (Q15418 whole entry): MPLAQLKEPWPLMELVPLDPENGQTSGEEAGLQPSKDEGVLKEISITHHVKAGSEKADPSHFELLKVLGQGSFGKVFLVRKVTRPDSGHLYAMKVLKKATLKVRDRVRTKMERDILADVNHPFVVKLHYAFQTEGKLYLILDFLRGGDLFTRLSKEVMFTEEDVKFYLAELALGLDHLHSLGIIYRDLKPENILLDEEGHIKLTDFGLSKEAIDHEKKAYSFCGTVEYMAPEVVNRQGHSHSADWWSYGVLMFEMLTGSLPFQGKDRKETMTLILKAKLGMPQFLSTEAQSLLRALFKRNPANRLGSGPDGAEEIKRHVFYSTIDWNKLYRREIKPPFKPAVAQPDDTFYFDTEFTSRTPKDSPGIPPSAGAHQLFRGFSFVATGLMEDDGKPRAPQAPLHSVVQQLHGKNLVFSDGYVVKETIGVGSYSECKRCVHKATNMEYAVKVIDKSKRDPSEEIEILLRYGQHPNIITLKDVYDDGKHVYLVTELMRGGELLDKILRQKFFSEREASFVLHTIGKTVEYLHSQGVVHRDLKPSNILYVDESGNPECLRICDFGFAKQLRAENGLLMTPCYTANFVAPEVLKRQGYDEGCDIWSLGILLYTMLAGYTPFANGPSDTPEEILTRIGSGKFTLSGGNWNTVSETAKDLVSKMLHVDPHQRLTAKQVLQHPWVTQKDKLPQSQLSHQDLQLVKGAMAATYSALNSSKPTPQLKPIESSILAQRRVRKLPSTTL
Chain of AMP-activated protein kinase (AMPK) alpha-1/beta-1/gamma-1 (Homo sapiens) (P54619 whole entry): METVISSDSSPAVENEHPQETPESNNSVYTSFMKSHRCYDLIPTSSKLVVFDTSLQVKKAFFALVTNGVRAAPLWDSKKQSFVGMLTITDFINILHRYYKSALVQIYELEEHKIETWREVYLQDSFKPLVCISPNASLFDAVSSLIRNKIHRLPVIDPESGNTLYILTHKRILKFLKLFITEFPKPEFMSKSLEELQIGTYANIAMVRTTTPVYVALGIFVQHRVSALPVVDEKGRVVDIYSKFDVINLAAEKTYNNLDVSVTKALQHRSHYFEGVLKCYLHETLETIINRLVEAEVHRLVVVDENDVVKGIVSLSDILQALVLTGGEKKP
Chain of AMP-activated protein kinase (AMPK) alpha-1/beta-1/gamma-1 (Homo sapiens) (Q13131 whole entry partner): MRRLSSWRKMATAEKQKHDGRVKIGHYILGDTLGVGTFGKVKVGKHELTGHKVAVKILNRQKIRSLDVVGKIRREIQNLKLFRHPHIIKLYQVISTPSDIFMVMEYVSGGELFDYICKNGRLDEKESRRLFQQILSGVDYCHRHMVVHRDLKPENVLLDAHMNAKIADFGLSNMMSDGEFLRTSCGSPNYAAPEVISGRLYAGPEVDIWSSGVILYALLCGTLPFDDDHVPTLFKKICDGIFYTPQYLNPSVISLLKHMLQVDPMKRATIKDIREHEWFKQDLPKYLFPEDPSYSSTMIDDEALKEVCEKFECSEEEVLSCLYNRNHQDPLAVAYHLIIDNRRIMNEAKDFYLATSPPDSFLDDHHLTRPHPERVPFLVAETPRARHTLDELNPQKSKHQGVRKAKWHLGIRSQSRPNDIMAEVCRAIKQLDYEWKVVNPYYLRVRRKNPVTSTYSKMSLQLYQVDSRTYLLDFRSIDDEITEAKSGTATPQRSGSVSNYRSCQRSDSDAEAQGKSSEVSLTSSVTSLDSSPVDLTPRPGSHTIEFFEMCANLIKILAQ
Chain of AMP-activated protein kinase (AMPK) alpha-1/beta-1/gamma-1 (Homo sapiens) (Q9Y478 2-270 partner limits assumed): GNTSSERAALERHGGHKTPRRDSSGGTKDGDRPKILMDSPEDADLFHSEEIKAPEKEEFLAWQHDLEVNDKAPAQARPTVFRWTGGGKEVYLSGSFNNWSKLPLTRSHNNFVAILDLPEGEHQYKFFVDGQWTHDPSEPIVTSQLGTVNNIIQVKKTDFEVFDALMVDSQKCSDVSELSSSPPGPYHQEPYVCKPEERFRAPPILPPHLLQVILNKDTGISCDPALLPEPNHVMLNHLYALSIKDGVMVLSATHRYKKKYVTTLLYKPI
Chain of Serine/threonine-protein kinase PAK 2 (Q13177 whole entry): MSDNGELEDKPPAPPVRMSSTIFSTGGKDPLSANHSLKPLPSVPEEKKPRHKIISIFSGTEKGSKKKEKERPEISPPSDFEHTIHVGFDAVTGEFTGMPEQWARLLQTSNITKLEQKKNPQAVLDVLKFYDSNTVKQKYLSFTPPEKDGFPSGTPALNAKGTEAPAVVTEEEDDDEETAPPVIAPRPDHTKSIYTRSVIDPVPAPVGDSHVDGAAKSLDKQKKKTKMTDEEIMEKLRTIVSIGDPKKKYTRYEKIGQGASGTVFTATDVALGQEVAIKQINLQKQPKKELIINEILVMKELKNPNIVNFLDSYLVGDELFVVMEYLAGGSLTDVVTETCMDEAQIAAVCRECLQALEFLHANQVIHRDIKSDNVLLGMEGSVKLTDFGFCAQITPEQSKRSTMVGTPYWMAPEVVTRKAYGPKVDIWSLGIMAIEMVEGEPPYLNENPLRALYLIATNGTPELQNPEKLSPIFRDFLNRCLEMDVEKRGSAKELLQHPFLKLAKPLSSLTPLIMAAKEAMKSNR

For Cc1nc(Nc2n[nH]c3c2CN(C(=O)N[C@H](CN(C)C)c2ccccc2)C3(C)C)c2sccc2n1 [PF-03758309], the IC50 [1] was 0.856 µM, the Activity [2] was “Active” and the inhibition [3] was 92%. The IC50 [4] was 0.00079 µM, the IC50 [5] was 0.00604 µM and the IC50 [6] was 0.055 µM. For the same molecule, the IC50 [7] was 0.053 µM, the IC50 [8] was 0.067 µM and the Ki [9] was 0.0171 µM. For the same molecule, the Activity [10] was “Active”, the IC50 [11] was 10 µM and the Activity [12] was “Active”. The inhibition in vivo at 25 mg/kg [13] was 85%, the inhibition [14] was 101% and the IC50 [15] was 0.0016 µM. For the same molecule, the IC50 [16] was 0.002 µM, the IC50 [17] was 10 µM and the IC50 [18] was 0.19 µM. The IC50 [19] was 0.612 µM, the IC50 [20] was 0.0055 µM and the inhibition in vivo at 25 mg/kg [21] was 35.3%. It also gave an IC50 [22] of 0.0028 µM, an IC50 [23] of 0.0027 µM and an IC50 [24] of 0.036 µM. For the same molecule, the IC50 [25] was 0.205 µM, the Activity [26] was “Active” and the Ki [27] was 0.011 µM.

— ChEMBL document CHEMBL5678802, “Small-molecule p21-activated kinase inhibitor PF-3758309 is a potent inhibitor of oncogenic signaling and tumor growth” (Proc Natl Acad Sci U S A, 2010)
